Assay outcomes deposited in PubChem by several laboratories.
ABHD5-PLIN5 inh – blocks binding of human ABHD5 to perilipin-5; Split G. princeps luciferase complementation, luminescence, 4 h; inhibition, % at 4 µM; 0.78% of 360,000 active; AID 602281;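 active = inhibition above the mean inhibition across every tested compound plus 3 SD, cut at about 22% in these data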;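 also: 0% = DMSO only wells and the 100% control is not disclosed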
Target sequence (Q00G26 whole entry, looked up): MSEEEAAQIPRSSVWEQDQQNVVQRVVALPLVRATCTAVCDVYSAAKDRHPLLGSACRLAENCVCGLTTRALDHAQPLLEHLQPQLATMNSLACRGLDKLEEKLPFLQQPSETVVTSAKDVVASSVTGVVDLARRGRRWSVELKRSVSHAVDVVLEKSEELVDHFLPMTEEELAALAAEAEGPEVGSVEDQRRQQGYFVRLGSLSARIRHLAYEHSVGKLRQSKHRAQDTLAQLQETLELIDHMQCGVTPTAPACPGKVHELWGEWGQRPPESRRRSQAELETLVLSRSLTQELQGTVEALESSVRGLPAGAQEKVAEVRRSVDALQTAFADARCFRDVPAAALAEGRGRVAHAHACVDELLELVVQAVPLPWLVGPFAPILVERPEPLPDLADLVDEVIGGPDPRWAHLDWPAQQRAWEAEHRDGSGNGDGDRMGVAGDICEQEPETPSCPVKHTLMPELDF
Target sequence (Q8WTS1 whole entry, looked up): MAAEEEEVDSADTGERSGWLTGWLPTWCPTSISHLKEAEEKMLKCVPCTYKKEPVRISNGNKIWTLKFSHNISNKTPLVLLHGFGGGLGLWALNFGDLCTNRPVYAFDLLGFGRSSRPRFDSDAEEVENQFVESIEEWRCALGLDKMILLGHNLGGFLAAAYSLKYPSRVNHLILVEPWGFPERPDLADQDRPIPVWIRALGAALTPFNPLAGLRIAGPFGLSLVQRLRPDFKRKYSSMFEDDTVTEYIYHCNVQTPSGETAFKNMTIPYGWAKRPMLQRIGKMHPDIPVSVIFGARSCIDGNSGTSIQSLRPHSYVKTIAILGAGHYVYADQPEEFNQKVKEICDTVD
core dimer inh – HCV core protein dimerization inhibition. TR-FRET GST/Flag-core106 dimerization, 1536-well. inhibition, % at 5 µM. 0.33% of 300,000 active. AID 1899;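 active = inhibition above the mean of all tested compounds plus 3 SD, set per screening campaign, cut at about 45% in these data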
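Assay system: GST-tagged and Flag-tagged HCV core protein residues 1-106 / Times: compound-protein-antibody incubation 4 h at 22.5 °C / Signal: time-resolved FRET, ex 340 nm, em 617 and 671 nm / Evaluation: % inhibition based on acceptor/donor emission ratio / Benchmarks: wells lacking GST-core106 and wells with excess unlabelled core106 / Repeats: singlicate, one well per compound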
A3G deaminase – blocks human APOBEC3G single-stranded DNA deamination; AID 493012; Q9HC16; inhibition, % at 20 µM; 0.28% of 330,000 active; recombinant A3G, ssDNA deamination FAM/TAMRA fluorescence;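 active = inhibition of at least 40% at 20 µM, with no more than 30% in the related APOBEC3A deaminase screen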;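 also: plate controls were DMSO wells with A3G for no effect and wells lacking A3G enzyme for full effect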
NS3 helicase inh – blocks Hepatitis C virus NS3 helicase unwinding; inhibition, % at 10.9 µM; NS3 helicase DNA unwinding, Cy5 molecular beacon fluorescence; AID 1800; 0.56% of 290,000 active;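 active = inhibition above the mean of all tested compounds plus 3 SD, set per campaign, cut at about 35% in these data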;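 also: 0% = DMSO wells and 100% = thioflavine S control wells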
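Compound dosing – single dose, 10.9 µM nominal final, DMSO 0.8% final · System – NS3 helicase fragment of HCV · Buffer or medium – MOPS pH 6.5, MgCl2, DTT, Tween20, BSA · Signal – Cy5 beacon fluorescence read at start and 1 h · Also added – annealed dual-labelled DNA beacon duplex, ATP-started · Schedule – 1 h at 25 °C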
APOBEC3A inh – human APOBEC3A DNA deaminase inhibition; P31941; recombinant A3A, FAM/TAMRA ssDNA deamination fluorescence; inhibition, % at 20 µM; 0.41% of 330,000 active;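 active = at least 40% inhibition at 20 µM here, with at most 30% in a related deaminase screen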;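 also: plate controls were A3A with DMSO for no effect and wells lacking A3A enzyme for full effect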
PRMT1 FP inh – inhibitors of human PRMT1; AID 652257; 1.3% of 370,000 active; recombinant PRMT1, activity-based probe fluorescence polarization; inhibition, % at 2.79 µM; Q99873;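 active = inhibition above about 21% made by adding two undisclosed values, limit read from the data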
Active calls of the source: *; nt = not tested or not shown. Shown are actives, neighbours in structure and some others; about 2.9% of the full set was active somewhere.

SMILES	ABHD5-PLIN5 inh	core dimer inh	A3G deaminase	NS3 helicase inh	APOBEC3A inh	PRMT1 FP inh
O=C(NC(Cc1ccccc1)C(=O)O)/C(=C\c1ccco1)NC(=O)c1ccccc1Br (stereo not drawn)	3	-7	-1	17	5	24*
COCc1cn(CC[C@@H]2CC[C@@H](NC(=O)Nc3ccc4c(c3)OCO4)[C@@H](CO)O2)nn1	-2	nt	nt	nt	nt	0
C[C@@H]1CN([C@H](C)CO)C(=O)CCCn2cc(nn2)CO[C@H]1CN(C)C(=O)c1ccc2ccn(C)c2c1	6	nt	nt	nt	nt	5
C#CCOCCOCCOCCNc1nc(N2CCN(C(=O)CCCCCCCCCCNC(=O)[C@@H](CCSC)n3cc(CCO)nn3)CC2)nc(N2CCN(C(=O)CCCCCCCCCCNC(=O)[C@H]([C@@H](C)CC)n3cc(CCCCCN)nn3)CC2)n1	nt	1	-3	nt	-5	nt
CC[C@H](C)/C=C(C)/C=C/C1=CC2=CC(=O)[C@]3(C)OC(=O)[C@@H](C(C)=O)[C@@H]3C2=CO1	4	56*	-13	34	0	13
CC(C)(C)c1ccc(C(=O)NCc2nnc(SCC(=O)NC3CCCCC3)o2)cc1	-5	2	-7	-5	-3	21*
CC(C)=CCc1c(O)cc2oc3c(CC=C(C)C)c(O)c(O)c(CC=C(C)C)c3c(=O)c2c1O	1	58*	-3	nt	-1	3
CN(C)c1nc(=NCc2ccco2)ss1	90*	5	nt	9	nt	nt
O=C(CCN1C(=O)c2ccccc2C1=O)NCc1ccc(Cl)cc1	0	-2	-1	-6	1	-3
CC(C)c1cc2c(c(O)c1O)[C@@]13CCCC(C)(C)C1CC2OC3=O (stereo partly drawn)	-3	4	31	27	0	36*
COC(=O)c1cc2c(c3c4cc(F)ccc4n(S(=O)(=O)c4ccccc4)c13)C(=O)N(Cc1ccccc1)C2	nt	nt	nt	nt	nt	-5
Cc1ccc2[nH]c3c(c2c1)CN(C(=O)CN(C)CC1OCCO1)CC3	-7	2	0	-9	2	22*
COC(=O)c1cccc(-c2ccc(C(c3c(C)[nH][nH]c3=O)c3c(C)[nH][nH]c3=O)o2)c1	-25	6	15	4	-1	29*
COC(=O)[C@]12C[C@H](CC(=O)NCCC(C)C)C(=O)N(Cc3ccco3)C1=C[C@H](C1CCCC1)O[C@@H]2C	nt	nt	nt	nt	nt	0
COC(=O)C1=C(C)Nc2[nH]c(=S)[nH]c(=O)c2C1c1ccc(O)cc1 (stereo not drawn)	4	-7	-13	4	-15	25*
O=C(NC1CCCCC1)C(c1ccc(C(F)(F)F)cc1)n1c(=O)c(-c2ccccc2)nc2ccccc21 (stereo not drawn)	-1	nt	nt	nt	nt	1
CCC(=O)NNc1nc2c(F)cc(F)cc2s1	-1	-12	1	-7	-1	-2
COP(=O)(OC)c1ccc(NCc2cc(O)ccc2O)cc1	-1	nt	nt	nt	nt	22*
Fc1cccc(C[n+]2csc3ccccc32)c1	36*	-2	-1	8	0	75*
Cc1ccc(C)c(N2CCN(S(=O)(=O)c3ccc4[nH]c(=O)ccc4c3)CC2)c1	-3	46*	0	-6	2	7
CCc1nc2c(OCCC3CCCCC3)cccn2c1N(C)C(=O)c1ccc(OC)cc1	1	nt	nt	nt	nt	9
Cc1ccc(-c2csc(N3N=C(c4ccccc4)/C(=C\c4ccc(N(C)C)cc4)C3=O)n2)cc1	nt	46*	0	33	0	nt
Cc1ccc(C(=O)Sc2cccccc2=O)cc1	-3	11	5	25	4	45*
Cc1ncc(CN2CCCC(C(=O)Nc3ccc(-c4ccco4)cc3)C2)cn1 (stereo not drawn)	15	10	-4	-14	-4	10
COc1ccc(C=CC(=O)c2c(OC)cc(OC)c(OC)c2O)cc1	23*	nt	nt	nt	nt	8
O=C(Nc1cccc(F)c1)OCCN1CCCC12CCC(c1ccccc1)CC2 (stereo not drawn)	nt	nt	nt	nt	nt	1
Cc1cc2oc(C(=O)Nc3ccc(S(=O)(=O)Nc4nccs4)cc3)cc(=O)c2cc1Cl	5	58*	-6	18	-4	2
Cc1ccc([N+](=O)[O-])cc1S(=O)(=O)Nc1ccccn1	2	-1	-4	3	-3	nt
CC(C)=CCC[C@H](C)C[C@@H]1Cc2[nH]c(=S)[nH]c(=O)c2[C@@H](c2ccc(F)cc2)O1	-9	nt	nt	nt	nt	2
